Assay results: ChEMBL document CHEMBL2384959, “Sesquiterpenes and alkaloids from the roots of Alangium chinense” (J Nat Prod, 2013)
Active and inactive are the calls of the source. No cut-off for these calls is given here.

tested on: Liver microsomes; assay: Antioxidant activity in rat liver microsome assessed as inhibition of Fe2+-cysteine-induced lipid peroxidation after 15 mins; assay type: functional; conditions: not given
How it was run: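 Rat liver microsomes (1.0 mg microsomal protein in 1 mL 0.1 M PBS, pH 7.4) incubated with […] cysteine plus test sample, 37 °C, 15 min; peroxidation started with 0.05 mM FeSO4. […] Vitamin E positive control.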

Compound | IC50
COc1c(OC)c2nccc3c4ccccc4n(c1=O)c23 [4,5-DIMETHOXYCANTHIN-6-ONE] | Not Active
CC1=Cc2c(C(C)C)ccc(C)c2C(=O)C1=O | Not Active
Cc1cc2c(c(O)c1O)[C@@H](C)CC[C@@H]2C(C)C [(1S,4R)-7,8-DIHYDROXYCALAMENENE] | Not Active

same assay, conditions: read-out: IC50

Compound | IC50 [µM]
Cc1cc2c(cc1O)[C@@](C)(O)C(=O)C=C2C(C)C [LACINILENE C] | 39.8
Cc1cc2c(C(C)C)cc(O)c(C)c2cc1O | 3.8
Cc1cc2c(C(C)C)ccc(C)c2cc1O | 4.3
COC(=O)c1c(O)cc(C(C)C)c2cc(C)c(O)cc12 | 4.9
CC1=C(O)C(=O)c2c(C)ccc3c(C)cnc1c23 | 3.9
CO[C@]1(C)C(=O)C=C(C(C)C)c2cc(C)c(O)cc21 | 23.8
CC1=C2OCC(C)c3ccc(C)c(c32)C(=O)C1=O (stereo unspecified) [MANSONONE E] | 45.7
VITAMIN E | 54.2
Cc1cc2c(C(C)C)cc(O)c(C=O)c2cc1O | 14.7
CC1=C2OC[C@@H](C)c3c(O)cc(C)c(c32)C(=O)C1=O | 17.8

tested on: BGC-823; assay: Cytotoxicity against human BGC823 cells by MTT assay; assay type: functional, cell-based; conditions: not given

Compound | Activity
Oc1ccccc1CN1CCCCC1c1cccnc1 (racemic) | inactive
COc1c(OC)c2nccc3c4ccccc4n(c1=O)c23 [4,5-DIMETHOXYCANTHIN-6-ONE] | inactive
Oc1ccccc1CN1CCCCC1(O)c1cccnc1 (racemic) | inactive
CC1=Cc2c(C(C)C)ccc(C)c2C(=O)C1=O | inactive
Oc1ccccc1CN1CCCC[C@@H]1c1cccnc1 [(2R)-N-HYDROXYBENZYLANABASINE] | inactive
Cc1cc2c(cc1O)[C@@](C)(O)C(=O)C=C2C(C)C [LACINILENE C] | inactive
Cc1cc2c(C(C)C)cc(O)c(C)c2cc1O | inactive
Oc1ccccc1CN1CCCC[C@H]1c1cccnc1 [(2S)-N-HYDROXYBENZYLANABASINE] | inactive
Oc1ccccc1CN1CCCC[C@@]1(O)c1cccnc1 | inactive
Cc1cc2c(C(C)C)ccc(C)c2cc1O | inactive
COC(=O)c1c(O)cc(C(C)C)c2cc(C)c(O)cc12 | inactive
Oc1ccccc1CN1CCCC[C@]1(O)c1cccnc1 | inactive
CC1=C(O)C(=O)c2c(C)ccc3c(C)cnc1c23 | inactive
CO[C@]1(C)C(=O)C=C(C(C)C)c2cc(C)c(O)cc21 | inactive
Cc1cc2c(c(O)c1O)[C@@H](C)CC[C@@H]2C(C)C [(1S,4R)-7,8-DIHYDROXYCALAMENENE] | inactive
CC1=C2OCC(C)c3ccc(C)c(c32)C(=O)C1=O (stereo unspecified) [MANSONONE E] | inactive
Cc1cc2c(C(C)C)cc(O)c(C=O)c2cc1O | inactive
C[C@@H]1CC[C@@H]2C(C)(C)O[C@@H]3[C@H](C)C(=O)C=C1[C@@]32O | inactive
CC1=C2OC[C@@H](C)c3c(O)cc(C)c(c32)C(=O)C1=O | inactive

tested on: HCT-8; assay: Cytotoxicity against human HCT8 cells by MTT assay; assay type: functional, cell-based; conditions: not given

Compound | Activity
Oc1ccccc1CN1CCCCC1c1cccnc1 (racemic) | inactive
COc1c(OC)c2nccc3c4ccccc4n(c1=O)c23 [4,5-DIMETHOXYCANTHIN-6-ONE] | inactive
Oc1ccccc1CN1CCCCC1(O)c1cccnc1 (racemic) | inactive
CC1=Cc2c(C(C)C)ccc(C)c2C(=O)C1=O | inactive
Oc1ccccc1CN1CCCC[C@@H]1c1cccnc1 [(2R)-N-HYDROXYBENZYLANABASINE] | inactive
Cc1cc2c(cc1O)[C@@](C)(O)C(=O)C=C2C(C)C [LACINILENE C] | inactive
Cc1cc2c(C(C)C)cc(O)c(C)c2cc1O | inactive
Oc1ccccc1CN1CCCC[C@H]1c1cccnc1 [(2S)-N-HYDROXYBENZYLANABASINE] | inactive
Oc1ccccc1CN1CCCC[C@@]1(O)c1cccnc1 | inactive
Cc1cc2c(C(C)C)ccc(C)c2cc1O | inactive
COC(=O)c1c(O)cc(C(C)C)c2cc(C)c(O)cc12 | inactive
Oc1ccccc1CN1CCCC[C@]1(O)c1cccnc1 | inactive
CC1=C(O)C(=O)c2c(C)ccc3c(C)cnc1c23 | inactive
CO[C@]1(C)C(=O)C=C(C(C)C)c2cc(C)c(O)cc21 | inactive
Cc1cc2c(c(O)c1O)[C@@H](C)CC[C@@H]2C(C)C [(1S,4R)-7,8-DIHYDROXYCALAMENENE] | inactive
CC1=C2OCC(C)c3ccc(C)c(c32)C(=O)C1=O (stereo unspecified) [MANSONONE E] | inactive
Cc1cc2c(C(C)C)cc(O)c(C=O)c2cc1O | inactive
C[C@@H]1CC[C@@H]2C(C)(C)O[C@@H]3[C@H](C)C(=O)C=C1[C@@]32O | inactive
CC1=C2OC[C@@H](C)c3c(O)cc(C)c(c32)C(=O)C1=O | inactive

tested on: Bel-7402; assay: Cytotoxicity against human Bel7402 cells by MTT assay; assay type: functional, cell-based; conditions: not given

Compound | Activity
Oc1ccccc1CN1CCCCC1c1cccnc1 (racemic) | inactive
COc1c(OC)c2nccc3c4ccccc4n(c1=O)c23 [4,5-DIMETHOXYCANTHIN-6-ONE] | inactive
Oc1ccccc1CN1CCCCC1(O)c1cccnc1 (racemic) | inactive
CC1=Cc2c(C(C)C)ccc(C)c2C(=O)C1=O | inactive
Oc1ccccc1CN1CCCC[C@@H]1c1cccnc1 [(2R)-N-HYDROXYBENZYLANABASINE] | inactive
Cc1cc2c(cc1O)[C@@](C)(O)C(=O)C=C2C(C)C [LACINILENE C] | inactive
Cc1cc2c(C(C)C)cc(O)c(C)c2cc1O | inactive
Oc1ccccc1CN1CCCC[C@H]1c1cccnc1 [(2S)-N-HYDROXYBENZYLANABASINE] | inactive
Oc1ccccc1CN1CCCC[C@@]1(O)c1cccnc1 | inactive
Cc1cc2c(C(C)C)ccc(C)c2cc1O | inactive
COC(=O)c1c(O)cc(C(C)C)c2cc(C)c(O)cc12 | inactive
Oc1ccccc1CN1CCCC[C@]1(O)c1cccnc1 | inactive
CC1=C(O)C(=O)c2c(C)ccc3c(C)cnc1c23 | inactive
CO[C@]1(C)C(=O)C=C(C(C)C)c2cc(C)c(O)cc21 | inactive
Cc1cc2c(c(O)c1O)[C@@H](C)CC[C@@H]2C(C)C [(1S,4R)-7,8-DIHYDROXYCALAMENENE] | inactive
CC1=C2OCC(C)c3ccc(C)c(c32)C(=O)C1=O (stereo unspecified) [MANSONONE E] | inactive
Cc1cc2c(C(C)C)cc(O)c(C=O)c2cc1O | inactive
C[C@@H]1CC[C@@H]2C(C)(C)O[C@@H]3[C@H](C)C(=O)C=C1[C@@]32O | inactive
CC1=C2OC[C@@H](C)c3c(O)cc(C)c(c32)C(=O)C1=O | inactive

tested on: Coxsackievirus; assay: Antiviral activity against Coxsackievirus B3 infected in african green monkey Vero cells assessed as inhibition of virus-induced cytopathic effect; assay type: functional, organism-based; conditions: not given
How it was run: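 Confluent Vero monolayers infected with 100 TCID50 Cox B3; 1 h adsorption at 37 °C, PBS wash, then maintenance medium (MEM + 2% FBS) ± graded compound concentrations at 37 °C. CPE scored once virus control reached 4+; IC50 by Reed and Muench. Ribavirin positive control.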

Compound | IC50 [µM]
Oc1ccccc1CN1CCCCC1c1cccnc1 (racemic) | > 20
COc1c(OC)c2nccc3c4ccccc4n(c1=O)c23 [4,5-DIMETHOXYCANTHIN-6-ONE] | 7.4
Oc1ccccc1CN1CCCCC1(O)c1cccnc1 (racemic) | > 20
CC1=Cc2c(C(C)C)ccc(C)c2C(=O)C1=O | > 20
Cc1cc2c(cc1O)[C@@](C)(O)C(=O)C=C2C(C)C [LACINILENE C] | 15.4
Cc1cc2c(C(C)C)cc(O)c(C)c2cc1O | 10.1
Cc1cc2c(C(C)C)ccc(C)c2cc1O | 5.3
NC(=O)c1ncn([C@@H]2O[C@H](CO)[C@@H](O)[C@H]2O)n1 [RIBAVIRIN] | 222
COC(=O)c1c(O)cc(C(C)C)c2cc(C)c(O)cc12 | 11.3
CC1=C(O)C(=O)c2c(C)ccc3c(C)cnc1c23 | > 20
CO[C@]1(C)C(=O)C=C(C(C)C)c2cc(C)c(O)cc21 | > 20
Cc1cc2c(c(O)c1O)[C@@H](C)CC[C@@H]2C(C)C [(1S,4R)-7,8-DIHYDROXYCALAMENENE] | 7.4
CC1=C2OCC(C)c3ccc(C)c(c32)C(=O)C1=O (stereo unspecified) [MANSONONE E] | 4.7
Cc1cc2c(C(C)C)cc(O)c(C=O)c2cc1O | 1.4
CC1=C2OC[C@@H](C)c3c(O)cc(C)c(c32)C(=O)C1=O | 3.1

tested on: BV-2; assay: Inhibition of LPS-induced nitric oxide production in […] BV2 cells after 24 hrs by spectrophotometry; assay type: functional, cell-based; conditions: Mus musculus, BV-2, 24 h
How it was run: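 BV2 microglial cells pre-cultured 24 h, then exposed to a range of concentrations and stimulated with E. coli 055:B5 LPS (300 ng/mL) for 24 h. Nitrite in the supernatant was measured with Griess reagent (1% sulfanilamide in 5% H3PO4 plus 0.1% N-(1-naphthyl)ethylenediamine, 1:1) for 20 min at room temperature, read at 550 nm against a sodium nitrite standard curve. Untreated cells served as negative control and curcumin as positive control.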

Compound | IC50 [µM]
Oc1ccccc1CN1CCCC[C@@H]1c1cccnc1 [(2R)-N-HYDROXYBENZYLANABASINE] | > 20
Oc1ccccc1CN1CCCC[C@H]1c1cccnc1 [(2S)-N-HYDROXYBENZYLANABASINE] | 6.7
COc1cc(/C=C/C(=O)CC(=O)/C=C/c2ccc(O)c(OC)c2)ccc1O [CURCUMIN] | 3.1

tested on: A2780; assay: Cytotoxicity against human A2780 cells by MTT assay; assay type: functional, cell-based; conditions: not given

Compound | Activity
Oc1ccccc1CN1CCCCC1c1cccnc1 (racemic) | inactive
COc1c(OC)c2nccc3c4ccccc4n(c1=O)c23 [4,5-DIMETHOXYCANTHIN-6-ONE] | inactive
Oc1ccccc1CN1CCCCC1(O)c1cccnc1 (racemic) | inactive
CC1=Cc2c(C(C)C)ccc(C)c2C(=O)C1=O | inactive
Oc1ccccc1CN1CCCC[C@@H]1c1cccnc1 [(2R)-N-HYDROXYBENZYLANABASINE] | inactive
Cc1cc2c(cc1O)[C@@](C)(O)C(=O)C=C2C(C)C [LACINILENE C] | inactive
Cc1cc2c(C(C)C)cc(O)c(C)c2cc1O | inactive
Oc1ccccc1CN1CCCC[C@H]1c1cccnc1 [(2S)-N-HYDROXYBENZYLANABASINE] | inactive
Oc1ccccc1CN1CCCC[C@@]1(O)c1cccnc1 | inactive
Cc1cc2c(C(C)C)ccc(C)c2cc1O | inactive
COC(=O)c1c(O)cc(C(C)C)c2cc(C)c(O)cc12 | inactive
Oc1ccccc1CN1CCCC[C@]1(O)c1cccnc1 | inactive
CC1=C(O)C(=O)c2c(C)ccc3c(C)cnc1c23 | inactive
CO[C@]1(C)C(=O)C=C(C(C)C)c2cc(C)c(O)cc21 | inactive
Cc1cc2c(c(O)c1O)[C@@H](C)CC[C@@H]2C(C)C [(1S,4R)-7,8-DIHYDROXYCALAMENENE] | inactive
CC1=C2OCC(C)c3ccc(C)c(c32)C(=O)C1=O (stereo unspecified) [MANSONONE E] | inactive
Cc1cc2c(C(C)C)cc(O)c(C=O)c2cc1O | inactive
C[C@@H]1CC[C@@H]2C(C)(C)O[C@@H]3[C@H](C)C(=O)C=C1[C@@]32O | inactive
CC1=C2OC[C@@H](C)c3c(O)cc(C)c(c32)C(=O)C1=O | inactive

tested on: A549; assay: Cytotoxicity against human A549 cells by MTT assay; assay type: functional, cell-based; conditions: not given

Compound | Activity
Oc1ccccc1CN1CCCCC1c1cccnc1 (racemic) | inactive
COc1c(OC)c2nccc3c4ccccc4n(c1=O)c23 [4,5-DIMETHOXYCANTHIN-6-ONE] | inactive
Oc1ccccc1CN1CCCCC1(O)c1cccnc1 (racemic) | inactive
CC1=Cc2c(C(C)C)ccc(C)c2C(=O)C1=O | inactive
Oc1ccccc1CN1CCCC[C@@H]1c1cccnc1 [(2R)-N-HYDROXYBENZYLANABASINE] | inactive
Cc1cc2c(cc1O)[C@@](C)(O)C(=O)C=C2C(C)C [LACINILENE C] | inactive
Cc1cc2c(C(C)C)cc(O)c(C)c2cc1O | inactive
Oc1ccccc1CN1CCCC[C@H]1c1cccnc1 [(2S)-N-HYDROXYBENZYLANABASINE] | inactive
Oc1ccccc1CN1CCCC[C@@]1(O)c1cccnc1 | inactive
Cc1cc2c(C(C)C)ccc(C)c2cc1O | inactive
COC(=O)c1c(O)cc(C(C)C)c2cc(C)c(O)cc12 | inactive
Oc1ccccc1CN1CCCC[C@]1(O)c1cccnc1 | inactive
CC1=C(O)C(=O)c2c(C)ccc3c(C)cnc1c23 | inactive
CO[C@]1(C)C(=O)C=C(C(C)C)c2cc(C)c(O)cc21 | inactive
Cc1cc2c(c(O)c1O)[C@@H](C)CC[C@@H]2C(C)C [(1S,4R)-7,8-DIHYDROXYCALAMENENE] | inactive
CC1=C2OCC(C)c3ccc(C)c(c32)C(=O)C1=O (stereo unspecified) [MANSONONE E] | inactive
Cc1cc2c(C(C)C)cc(O)c(C=O)c2cc1O | inactive
C[C@@H]1CC[C@@H]2C(C)(C)O[C@@H]3[C@H](C)C(=O)C=C1[C@@]32O | inactive
CC1=C2OC[C@@H](C)c3c(O)cc(C)c(c32)C(=O)C1=O | inactive
